Screening results deposited in PubChem by Broad Institute.
An excerpt weighted towards active compounds, which were near 2.1% of everything screened.
XiGFP reactiv = X-chromosome reactivation activator | 360,000 tested, 0.055% active | XiGFP mouse fibroblasts, % GFP-positive cells imaging, 3 d; cells co-treated with 5-aza-dC sensitizer; scaled so ellipticine positive control = 100% | AID 743238 | activation, % at 7.58 µM;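 active = mean normalized replicate activation at least 10% and every replicate at or above 10%; inconclusive = only one of the two criteria met; inactive = mean below 10% and not all replicates reach 10%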;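 note: 0% = median of on-plate neutral control wells and 100% = ellipticine 6 µM median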
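System: SV40-immortalized XiGFP fibroblast cells, line 68-5-11 / Incubation: 3-day compound exposure, then 15 min fixation at room temperature / Compound: single concentration per compound, delivered by pin transfer / Buffer or medium: DMEM plus 5-aza-dC sensitizer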
Cneo AK release = Cryptococcus neoformans lysis via adenylate kinase release. C. neoformans lysis, adenylate kinase release luminescence, 4 h; normalised: neutral wells 0, clomiphene wells 100. lysis activity, % at 15 µM. 360,000 tested, 0.2% active. AID 651654;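 active = mean lysis activity across replicates of at least 80%, whatever share of replicates individually reach that level; inactive = mean lysis activity below 80%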
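Assay system: log-phase C. neoformans yeast / Quantity: yeast cell density of 5 × 10^6 cells/mL / Medium: fresh YPD growth medium / Compound: single dose / Timing: static 4 h at 37 °C with compound, 1 h detection / Measured by: adenylate kinase release luminescence / Read-out: lysis from increased AK signal / Benchmarks: Clomiphene as positive lysis control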
Statin myotox sup = suppression of simvastatin myotoxicity | C2C12 myotubes + simvastatin, ATP luminescence, 48 h; scaled: DMSO 0, geranylgeraniol control 100 | rescue of ATP level, % at 7.49 µM | 330,000 tested, 0.78% active | AID 602340;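 active = mean ATP rescue above about 67%, or every replicate alone reaching that limit, limit read from the data, passing the limit was not always enough; inconclusive = no clear call, values can overlap the other calls; inactive = mean under the limit and some replicate under it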;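 note: myotubes were challenged with 10 µM simvastatin during compound exposure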
DENV2 CPE rescue = DENV2-induced cell death inhibition. 350,000 tested, 1.7% active. CPE inhibition, % at 9.99 µM. DENV2-infected cells, cytopathic effect rescue, plate reader; in the data active = CPE inhibition above about 20%, passing the limit was not always enough; inconclusive = no clear call, values can overlap the other calls; tested in BHK-21 cells;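 note: 0% = median of neutral control wells and 100% = median of positive control wells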
Active calls of the source: *; ? = inconclusive; nt = not tested or not shown; ! = not active in a repeat.

SMILES	XiGFP reactiv	Cneo AK release	Statin myotox sup	DENV2 CPE rescue
COc1cccc(NC(=S)NC(=O)Cc2ccc(Cl)cc2)c1	0.1	83.3*	-2.8	-4.9
C[C@@H]1CN([C@H](C)CO)C(=O)Cc2cc(NC(=O)Cc3cn(C)c4ccccc34)ccc2O[C@H]1CN(C)Cc1ccc(Cl)c(Cl)c1	-0.1	2.8	94.9*	-6.7
CCOC(=O)C1=C(C)N(CCCCCC(=O)O)C(=O)NC1c1ccccc1OC(=O)c1cccs1 (stereo not given)	0.1	nt	nt	47.4*
COc1ccc(S(=O)(=O)N(C)C[C@H]2OCCCC[C@H](C)Oc3ccc(NC(=O)Nc4c(C)noc4C)cc3C(=O)N([C@H](C)CO)C[C@@H]2C)cc1	0.3	1.7	3.2	67.0*
O=C(C1=C[C@@H](c2ccccc2)C[C@@H](OCCCCO)O1)N1CCN(Cc2ccc3c(c2)OCO3)CC1	0.1	5.9	-6.3	21.3*!
C[C@H](CO)N1C[C@H](C)[C@@H](CN(C)C(=O)NC2CCCCC2)Oc2ccc(NC(=O)Nc3ccccc3)cc2CC1=O	-1.1	48.3	-17.4	45.6*
C[C@H]1CCCCO[C@@H](CN(C)Cc2ccc3c(c2)OCO3)[C@@H](C)CN([C@@H](C)CO)C(=O)c2cc(NS(=O)(=O)c3cccs3)ccc2O1	0.0	-4.3	nt	59.1*!
CCC(=O)N1C[C@H](O)COC[C@@H]2O[C@@H](CC(=O)NCc3ccccc3Cl)CC[C@H]21	0.3	116.6*	7.5	4.9
CCN(C(=O)CSc1nnc(NCCOC)s1)c1c(N)n(Cc2ccccc2)c(=O)[nH]c1=O	0.0	-0.8	23.5	68.9*
Cc1cc(SC(C)C(=O)NCC(=O)Nc2ccc(F)c(F)c2F)nc2ccccc12 (stereo not given)	0.0	0.5	nt	2.0
COc1ccccc1NC(=O)N(C)C[C@@H]1OCc2ccccc2-c2ccccc2C(=O)N([C@@H](C)CO)C[C@@H]1C	0.1	-1.5	nt	-1.1
O=C(CN(Cc1ccccc1)C1=NCCS1)c1ccccc1	0.0	-1.0	nt	39.0*
O=C1/C(=C/c2cccnc2)Sc2ccccc21	nt	0.1	93.0*	nt
C[C@@H]1CN([C@@H](C)CO)C(=O)Cc2cc(NS(=O)(=O)c3ccccc3)ccc2O[C@@H]1CN(C)Cc1ccc(Oc2ccccc2)cc1	0.8	55.3	6.1	25.0*
O=C(Nc1ccccc1)C1=C[C@H](C2CCCCC2)C[C@H](OCc2ccc(CO)cc2)O1	0.0	53.9	0.6	-1.3
Cc1ccc(-c2cc(C(=O)N3CCCc4ccccc43)no2)cc1	0.2	-5.7	-0.1	-4.7
C[C@@H]1CN([C@H](C)CO)S(=O)(=O)c2ccc(-c3ccc(F)cc3)cc2O[C@@H]1CN(C)C	-0.7	-4.1	-3.8	8.7
Cc1ccnc(NC(=O)c2ccc(Cl)c(S(=O)(=O)N3CCCC3)c2)c1	-0.1	nt	nt	60.7*
O=C(COc1cccnc1[N+](=O)[O-])Nc1cccc(Br)c1	0.2	-0.7	9.8	5.5
COc1ccc2c3c(n(C)c2c1)[C@H](CO)N(C(=O)c1ccccn1)CC31CN(C(=O)c2ccccn2)C1	0.3	nt	nt	-3.9
Cn1cnc(S(=O)(=O)N[C@@H]2C=C[C@H](CC(=O)Nc3ccc(-c4ccccc4)cc3)O[C@@H]2CO)c1	-0.3	-1.3	1.1	1.0
CN1CCN(C(=O)C[C@H]2CC[C@H]3[C@@H](COc4ccc(NC(=O)C5CC5)cc4C(=O)N3C)O2)CC1	-0.1	-0.8	-21.4	0.9
COc1ccc(CNC(=O)COc2ccc(OC)cc2)cc1	0.0	-3.8	25.0	2.6
O=C(CN1CCOCC1)N1CC[C@@H]2[C@@H](CO)Nc3ccc(-c4ccccc4F)cc3[C@@H]21	0.0	100.9*	-4.0	-22.8
CCC(Sc1nc2n[nH]c(C)c2c(=N)n1-c1ccc(C)c(Cl)c1)C(=O)N1CCOCC1 (stereo not given)	nt	5.1	96.0*	nt
O=C(C[C@@H]1CC[C@H]2[C@@H](COC[C@H](O)CN2CC2CC2)O1)NCc1ccc(Cl)cc1	0.1	48.5	2.3	?
CC(=O)N(C)C[C@@H]1Oc2ncc(C#CC(C)(C)O)cc2C(=O)N([C@@H](C)CO)C[C@@H]1C	-1.2	-10.3	8.4	-8.3
C[C@@H]1CN([C@H](C)CO)C(=O)Cc2cc(NS(=O)(=O)c3cn(C)cn3)ccc2O[C@H]1CN(C)C(=O)Nc1ccccc1	-0.4	-7.8	21.9	-2.0
